TLR4 MyD88 comp: blocks binding of human TLR4 to MyD88 | O00206+Q99836 | HeLa CL3-4 TLR4/MyD88 BLA complementation, FRET ratio | inhibition, % at 8.4 µM | actives 0.18% (n = 200,000) | AID 861; in the data active means inhibition above about 25%;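 further: 0% = vehicle and 100% = reference inhibitor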
NOD2 RIPK2 PPI: NOD2-RIPK2 protein interaction inhibition. actives 0.38% (n = 360,000). inhibition, % at 4.98 µM. CHO BLA complementation NOD2-RIPK2, CCF4 ratio. O43353; in the data active means inhibition above about 21%;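 further: 0% = vehicle only and 100% = reference blocker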
MC4R antag cAMP: human MC4R antagonism in cAMP assay. actives 0.48% (n = 360,000). inhibition, % at 6.5 µM. MC4R-expressing cells, MTII-stimulated cAMP, LANCE TR-FRET. P32245;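 active means inhibition above its plate's cutoff, the mean of tested wells on that plate plus 3 SD, cut at about 29% in these data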;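 further: 0% = Melanotan II alone and 100% = Melanotan II plus saturating MCL0020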
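Material: U2OS-MC4R stable cell line | Reagent: Melanotan II challenge after compound preincubation | Doses: One concentration, 6.5 µM nominal | Incubation: 30-min compound preincubation, 1-h Melanotan II challenge, 1-h detection, room temperature | Signal: TR-FRET cAMP assay | Replicates: One well per compound, no replicates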
TLR9-MyD88 block: blocks human TLR9 binding to MyD88. actives 0.21% (n = 340,000). Q9NR96+Q99836. CHO BLA complementation TLR9-MyD88, CCF4 FRET ratio. inhibition, % at 4.98 µM. AID 504734;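 active means inhibition above the mean over all tested compounds plus 3 SD, cut at about 21% in these data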;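 further: 0% = DMSO only wells and 100% = clavulanate BLA inhibitor control wells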
Target sequence (Q99836 whole entry, looked up): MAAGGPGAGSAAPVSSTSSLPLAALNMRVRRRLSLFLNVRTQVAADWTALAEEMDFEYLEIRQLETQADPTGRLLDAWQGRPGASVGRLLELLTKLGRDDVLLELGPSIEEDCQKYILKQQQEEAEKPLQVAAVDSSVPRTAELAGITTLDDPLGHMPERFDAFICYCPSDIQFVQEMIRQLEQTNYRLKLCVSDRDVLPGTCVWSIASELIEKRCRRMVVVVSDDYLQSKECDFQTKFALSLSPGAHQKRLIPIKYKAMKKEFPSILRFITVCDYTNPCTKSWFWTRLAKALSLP
Target sequence (Q9NR96 whole entry, looked up): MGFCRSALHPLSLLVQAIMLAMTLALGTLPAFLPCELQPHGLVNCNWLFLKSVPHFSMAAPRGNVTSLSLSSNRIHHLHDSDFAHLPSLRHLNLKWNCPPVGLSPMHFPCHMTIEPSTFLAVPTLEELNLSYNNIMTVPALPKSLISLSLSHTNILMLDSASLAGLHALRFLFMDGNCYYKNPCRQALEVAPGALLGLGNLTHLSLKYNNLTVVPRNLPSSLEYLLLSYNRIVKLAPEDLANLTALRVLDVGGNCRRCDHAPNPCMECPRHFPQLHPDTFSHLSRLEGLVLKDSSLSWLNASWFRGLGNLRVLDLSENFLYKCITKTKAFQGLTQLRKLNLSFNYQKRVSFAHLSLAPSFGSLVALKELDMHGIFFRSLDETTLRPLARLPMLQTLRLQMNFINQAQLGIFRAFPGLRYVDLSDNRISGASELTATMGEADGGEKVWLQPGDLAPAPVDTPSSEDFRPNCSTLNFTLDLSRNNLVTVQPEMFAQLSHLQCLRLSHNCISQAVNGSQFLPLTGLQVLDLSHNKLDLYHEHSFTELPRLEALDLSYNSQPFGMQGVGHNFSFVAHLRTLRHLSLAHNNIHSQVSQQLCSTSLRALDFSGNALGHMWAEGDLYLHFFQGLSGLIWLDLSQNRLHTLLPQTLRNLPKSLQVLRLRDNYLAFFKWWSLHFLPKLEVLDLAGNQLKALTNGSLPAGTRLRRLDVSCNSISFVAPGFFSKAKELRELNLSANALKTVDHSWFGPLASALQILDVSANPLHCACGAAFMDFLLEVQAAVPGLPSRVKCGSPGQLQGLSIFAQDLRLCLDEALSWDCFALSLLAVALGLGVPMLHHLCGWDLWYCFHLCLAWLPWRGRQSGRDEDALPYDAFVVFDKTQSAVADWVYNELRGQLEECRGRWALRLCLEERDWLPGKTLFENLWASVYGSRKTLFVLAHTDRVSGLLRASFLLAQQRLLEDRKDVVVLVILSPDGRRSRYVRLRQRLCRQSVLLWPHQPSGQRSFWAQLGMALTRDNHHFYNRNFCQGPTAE
MC4R barr agon: human MC4R agonism via beta-arrestin; U2OS MC4R beta-arrestin complementation, luminescence; percent of melanotan II response, DMSO zero; P32245; activation, % at 8.9 µM; actives 0.98% (n = 360,000);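 active means activation above a per-plate cutoff, the mean activation of sample wells on that plate plus 3 SD, cut at about 8% in these data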
TLR4 MyD88 cnf: confirmation of human TLR4-MyD88 binding inhibitors; shares compounds with TLR4 MyD88 comp; HeLa CL3-4 BLA complementation, CCF4 FRET ratio; inhibition, % at 8.4 µM; actives 50% (n = 350);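 active means mean inhibition across three repeat runs above about 25% carried over from the earlier screen, limit read from the data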;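 further: plate controls were DMSO only for no effect and clavulanic acid blocking BLA at full dose for full effect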
BLA inh HeLa: counter-screen for TLR4-MyD88 inhibitors: beta-lactamase reporter inhibitors; shares compounds with TLR4 MyD88 comp; HeLa BLA reporter, CCF4 FRET ratio; inhibition, % at 8.4 µM; actives 63% (n = 350); AID 1237;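 active means mean inhibition over three repeats above about 26% taken from the earlier screen, limit read from the data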;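 further: HeLa cells stably expressing beta-lactamase reporter as counterscreen for TLR4-MyD88 inhibitors; 0% = DMSO and 100% = clavulanic acid full inhibition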
TLR9-MyD88 conf: TLR9-MyD88 interaction inhibition, confirmation; actives 51% (n = 680); inhibition, % at 4.98 µM; CHO TLR9/MyD88 BLA complementation, CCF4 FRET ratio; AID 540250; shares compounds with TLR9-MyD88 block;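 active means mean inhibition across three repeats above about 21% taken from the earlier screen, limit read from the data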;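 further: blue over green emission ratio reports constitutive TLR9 MyD88 association via BLA complementation; 0% = DMSO vehicle wells and 100% = clavulanate BLA inhibitor wells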
BLA counter-1: counter-screen for TLR9-MyD88 inhibitors: non-selective beta-lactamase inhibitors; shares compounds with TLR9-MyD88 block; CHO-BLA cells, CCF4 FRET ratio, BLA reporter; inhibition, % at 4.98 µM; actives 7% (n = 680); AID 540251;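 active means mean inhibition above a 50% cutoff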;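 further: counterscreen of TLR9-MyD88 hits on CMV-driven BLA in CHO-K1 cells; 0% = DMSO alone and 100% = clavulanate blocking BLA; higher means less blue over green ratio so more BLA blockade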
TLR9 CHO tox: counter-screen for TLR9-MyD88 inhibitors: cytotoxicity in CHO cells; shares compounds with TLR9-MyD88 block; luminescence; inhibition, % at 4.98 µM; actives 39% (n = 680); AID 588336; in the data active means inhibition above about 11%
cAMP nonselect: U2OS forskolin cAMP inhibition counter-screen. inhibition, % at 6.5 µM. actives 26% (n = 1,600). parental U2OS, LANCE TR-FRET. shares compounds with MC4R antag cAMP. AID 602193;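 active means mean inhibition over triplicates above the low-control well mean plus 3 SD, set per campaign, cut at about 13% in these data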;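 further: signal is single emission at 671 nm which falls as cellular cAMP rises; 0% = forskolin-stimulated wells and 100% = buffer without forskolin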
MC4R antag conf: human MC4R cAMP antagonism confirmation; shares compounds with MC4R antag cAMP; MC4R-expressing cells, MTII-stimulated cAMP, TR-FRET; inhibition, % at 6.5 µM; actives 27% (n = 1,600); AID 602195; in the data active means inhibition above about 29%;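 further: 0% = agonist stimulated wells alone and 100% = agonist stimulated wells plus saturating reference antagonist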
NOD2-RIPK2 conf: NOD2-RIPK2 interaction inhibition confirmed; inhibition, % at 4.98 µM; shares compounds with NOD2 RIPK2 PPI; CHO cells, NOD2-RIPK2 BLA complementation, CCF4 FRET; actives 70% (n = 1,200);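 active means mean inhibition across replicates above a set limit taken from the earlier primary screen, cut at about 21% in these data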;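 further: 0% = DMSO-only wells and the high end = clavulanate BLA-blocked wells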
BLA counter-2: NOD2-RIPK2 counterscreen BLA reporter activity | actives 57% (n = 1,200) | AID 624371 | CHO BLA reporter, CCF4 FRET ratio | inhibition, % at 4.98 µM | shares compounds with NOD2 RIPK2 PPI;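 active means mean inhibition above the low-control mean inhibition plus three low-control SD, cut at about 11% in these data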;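 further: 0% = DMSO only wells and 100% = clavulanate high control wells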
The depositor's hits bear a star; / = not tested or not shown. Only some compounds are listed: those with a hit (about 1.8% of all), similar ones and a draw of the others.

SMILES	TLR4 MyD88 comp	NOD2 RIPK2 PPI	MC4R antag cAMP	TLR9-MyD88 block	MC4R barr agon	TLR4 MyD88 cnf	BLA inh HeLa	TLR9-MyD88 conf	BLA counter-1	TLR9 CHO tox	NOD2-RIPK2 conf	BLA counter-2	others
O=S(=O)(c1ccc(NC(=S)N/N=C/c2c3ccccc3cc3ccccc23)cc1)N1CCOCC1	38.5*	22.2*	7.4	3.7	-1.0	18.7	42.5*	/	/	/	49.5*	53.2*
O=C(Nc1nc2cc3c(cc2s1)OCO3)c1cccc(N2C(=O)CCC2=O)c1	/	-4.4	8.7	-1.4	1.5	/	/	/	/	/	/	/
CCN(CC)c1ccc(/C=C/C(=O)c2ccc(Br)cc2)cc1	54.6*	58.8*	0.3	34.5*	-2.9	52.5*	73.5*	39.2*	46.6	-5.5	77.6*	79.0*
CCCCNC(=O)COC(=O)c1c2c(nc3ccccc13)/C(=C/c1cccs1)CC2	55.7*	52.3*	13.3	48.0*	5.0	49.7*	83.1*	43.5*	46.1	6.0	66.5*	77.0*
CC(=O)c1ccc(NC(=O)c2sc3nc(C)c(C)c(C)c3c2N)cc1	/	-3.7	1.4	-5.4	-1.9	/	/	/	/	/	/	/
Cc1nn(C)c(C)c1N1C(=O)c2cccc3c(Br)ccc(c23)C1=O	65.7*	56.0*	8.1	48.3*	-3.4	52.4*	92.1*	28.6*	32.7	5.8	51.3*	42.3*
O=C(CN1CCCN(Cc2ccc(F)cc2Cl)C1=O)NC1CCCCCCC1	-11.1	3.0	6.1	0.1	0.8	/	/	/	/	/	/	/
C#CCOCCOCCOCCNc1nc(N2CCN(C(=O)Cn3cc(CCCN=C(N)N)nn3)CC2)nc(N2CCN(C(=O)[C@H]([C@@H](C)CC)n3cc(CCCCN)nn3)CC2)n1	/	-3.6	0.8	-12.7	-0.4	/	/	/	/	/	/	/
Cc1ccc(NC(=O)CN(C)C(=O)c2ccc(Cl)nc2)cc1	/	-11.8	3.0	-4.4	-0.9	/	/	/	/	/	/	/
Clc1ccc(-c2nc3cnccn3c2NC2CCCC2)cc1	32.1*	25.3*	0.7	23.9*	6.5	10.0	21.7	14.7	15.5	-1.2	34.2*	34.3*
O=C(COC(=O)c1ccccc1F)NCc1ccc2c(c1)OCO2	/	-15.1	0.3	-20.3	-1.9	/	/	/	/	/	/	/
CCCCC1CCC(C(=O)NCC(c2ccco2)N2CCOCC2)CC1 (centres undefined)	/	5.5	8.1	7.7	-0.3	/	/	/	/	/	/	/
O=C1Cn2nnc(-c3ccccc3)c2C2c3ccccc3CCN12 (centres undefined)	/	0.2	/	/	/	/	/	/	/	/	/	/
CCC(=O)Nc1cc(C(C)(C)C)ccc1C(C)=O	-13.8	-0.9	14.0	-1.1	2.1	/	/	/	/	/	/	/
Cc1nn(C)c(C)c1N1C(=O)c2cccc3c(N)ccc(c23)C1=O	29.4*	34.0*	-15.1	29.0*	-2.0	20.1	44.1*	15.2	19.2	2.8	43.9*	44.0*
CNC(=O)NC(=O)C(C)OC(=O)c1c2c(nc3ccccc13)/C(=C/c1cccs1)CC2 (centres undefined)	50.7*	55.5*	30.4*	51.0*	8.2	54.8*	84.8*	50.5*	63.5*	10.9*	72.0*	80.6*	cAMP nonselect=4.4;MC4R antag conf=16.6
Cc1ccc2nc(/C(C#N)=C\c3ccc([N+](=O)[O-])o3)[nH]c2c1	83.5*	26.7*	-47.3	23.9*	766.2*	83.1*	95.8*	56.6*	69.7*	75.3*	85.5*	69.8*
C/C(=N\Nc1ccc([N+](=O)[O-])cc1)c1ccc(O)cc1	38.4*	29.4*	-8.3	/	-3.0	20.3	44.1*	/	/	/	42.4*	47.8*
Cc1ccc(NC(=S)Nc2ccccn2)cc1C	/	2.4	-4.4	/	1.6	/	/	/	/	/	/	/
O=C(O)c1ccc(Sc2ccccn2)c([N+](=O)[O-])c1	3.6	-2.1	2.1	/	0.6	/	/	/	/	/	/	/
Cc1c(Cl)c([N+](=O)[O-])nn1CCCC(=O)Nc1sc2c(c1C#N)CCC2	2.2	-9.8	14.2	23.3*	6.0	/	/	-5.1	-1.2	-3.0	/	/
CCOc1ccc2cc(C#N)c(SCC(=O)N3CCC(C)CC3)nc2c1	11.3	2.2	16.3	-1.0	-0.5	/	/	/	/	/	/	/
COc1cc(C(=O)NC2CCN(Cc3ccccc3)CC2)cc(Cl)c1OC	/	5.6	-1.4	25.7*	-1.4	/	/	4.5	3.8	4.6	/	/
CN1CCCc2cc3c(C(F)(F)F)cc(=O)oc3nc21	39.4*	34.7*	-5.7	46.6*	0.3	36.5*	65.9*	37.7*	45.2	6.9	69.1*	72.7*
O=C(O)c1cnn(-c2nc(-c3cccc(F)c3)cs2)c1C(F)(F)F	-5.5	0.4	15.4	-10.2	-2.1	/	/	/	/	/	/	/
COc1ccc(CCC(=O)Nc2ccc(N3CCOCC3)c(S(=O)(=O)Nc3ccc(OC)cc3)c2)cc1	/	-2.3	0.6	-7.7	-0.5	/	/	/	/	/	/	/
Cc1[nH]c2ccccc2c1/C=C/C(=O)c1ccccc1	27.3*	43.5*	-13.1	40.2*	1.9	26.7*	48.9*	20.7	21.8	1.4	43.0*	48.5*
CCC(=O)c1ccc(/C=C/c2nc3ccccc3n2C)o1	50.1*	57.6*	-19.8	42.9*	-4.4	46.7*	65.0*	30.9*	39.1	0.6	62.9*	64.5*
O=C1c2cccc3c([N+](=O)[O-])ccc(c23)C(=O)N1c1ccccn1	91.5*	89.8*	-5.3	81.4*	-2.4	90.7*	114.5*	64.9*	85.3*	99.0*	92.7*	86.7*
Cc1cc(Cl)n2c(nc3cc(F)c(F)cc32)c1C#N	75.4*	63.3*	-0.4	70.9*	-3.5	71.7*	86.3*	66.3*	54.2*	100.9*	89.5*	82.2*
